The values that follow come from ChEMBL document CHEMBL2424517, “Eunicellin-based diterpenoids from the Formosan soft coral Klyxum molle with inhibitory activity on superoxide generation and elastase release by neutrophils” (J Nat Prod, 2013).

Test [1] is described as follows: Antiinflammatory activity in human neutrophils assessed as inhibition of fMLP/CB-induced elastase release at 10 uM incubated for 5 mins prior to fMLP/CB challenge. The format is functional. The settings on record: Neutrophil. Put shortly: (§1)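 Donor neutrophils (healthy adults, 20−30 y), purified by dextran sedimentation, Ficoll Hypaque and hypotonic lysis, kept in Ca2+-free HBSS pH 7.4 at 4 °C. Cells at 6 × 10^5/mL with MeO-Suc-Ala-Ala-Pro-Val-p-nitroanilide 100 μM as elastase substrate, equilibrated 37 °C 2 min before compound addition. Mean ± SEM, n = 3 or 4.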

A short description of test [2]: Antiinflammatory activity in human neutrophils assessed as inhibition of fMLP/CB-induced elastase release incubated for 5 mins prior to fMLP/CB challenge. The test is classed as functional, cell-based. Conditions: Neutrophil. Put shortly:
as §1

Test [3] is described as follows: Antiinflammatory activity in human neutrophils assessed as inhibition of fMLP/CB-induced superoxide anion generation at 10 uM incubated for 5 mins prior to fMLP/CB challenge. The test is classed as functional. The settings on record: Neutrophil. Put shortly:
(§2)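 Neutrophils from healthy adult donors (20−30 y), enriched by dextran sedimentation, Ficoll Hypaque centrifugation and hypotonic lysis, held in Ca2+-free HBSS pH 7.4 at 4 °C. Cells (6 × 10^5/mL) with ferricytochrome c 0.5 mg/mL and Ca2+ 1 mM, 37 °C 2 min, DMSO control. CB 1 μg/mL 3 min, then fMLP 100 nM 10 min. O2•− read as SOD-inhibitable cytochrome c reduction. Mean ± SEM, n = 3 or 4.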

Test [4] is described as follows: Antiinflammatory activity in human neutrophils assessed as inhibition of fMLP/CB-induced superoxide anion generation incubated for 5 mins prior to fMLP/CB challenge. The test is classed as functional, cell-based. The settings on record: Neutrophil. The gist of the method: as §2
Test [5] deals with T47D. Kind of test: Cytotoxicity against human T47D cells after 3 hrs by Alamar Blue assay. The format is functional. The settings on record: read-out: ED50 (the source's name). For orientation: Alamar Blue is a resazurin reagent that responds to reducing activity.
The test system of test [6] is MOLT-4. Kind of test: Cytotoxicity against human MOLT4 cells after 6 hrs by Alamar Blue assay. The format is functional. Conditions: MOLT-4, 6 h, read-out: ED50 (the source's name).
Test [7] relates to K562. Kind of test: Cytotoxicity against human K562 cells after 6 hrs by Alamar Blue assay. The test is classed as functional. The settings on record: K562, 6 h, read-out: ED50 (the source's name).

As usually defined, the inhibition is the relative decrease from the control value, in per cent. The term IC50 denotes the midpoint of a concentration-inhibition curve. For the compound `CC(=O)O[C@H]1[C@H](C(C)C)[C@@H]2[C@@H]([C@H]3C[C@](C)(O)[C@@H](OC(C)=O)CC[C@@](C)(OC(C)=O)[C@@H]2O3)[C@](O)(CCl)[C@H]1OC(C)=O`, the values for the inhibition at 10 µM in test [1] and in test [3] were 6.42% and 9.36%, respectively. Further, the IC50 in test [2] and in test [4] was more than 10 µM each time.

Take `CC(=O)O[C@H]1[C@H](C(C)C)[C@@H]2[C@@H]([C@H]3C[C@](C)(O)[C@H](O)CC[C@@](C)(OC(C)=O)[C@@H]2O3)[C@](O)(CCl)[C@H]1OC(C)=O`: the inhibition at 10 µM in test [1] worked out at 7.3%; in test [3], 5.02%. For the same compound, the IC50 in test [2] and in test [4] was more than 10 µM each time.

For `CC(=O)O[C@H]1C[C@H](C(C)C)[C@@H]2[C@@H]([C@H]3C[C@](C)(O)[C@@H](OC(C)=O)CC[C@@](C)(OC(C)=O)[C@@H]2O3)[C@]1(O)CCl`, the results for the inhibition at 10 µM in test [1] and in test [3] were -1.19% and 8.92%, respectively. Further, the IC50 in test [2] and in test [4] was more than 10 µM each time.

Consider `CC(=O)O[C@H]1C[C@H](C(C)C)[C@@H]2[C@@H]([C@H]3C[C@](C)(O)[C@@H](O)CC[C@@](C)(OC(C)=O)[C@@H]2O3)[C@]1(O)CCl`, for which the figures for the inhibition at 10 µM in test [1] and in test [3] were 9.18% and 3.37%, respectively. In addition, the IC50 in test [2] and in test [4] was more than 10 µM in each case.

On to `C=C1[C@H]2[C@@H]([C@@H](C(C)C)C[C@@H]1O)[C@H]1O[C@@H]2C[C@](C)(O)[C@@H](OC(=O)Cc2ccccc2)CC[C@@]1(C)OC(=O)CCC`, for which the results for the inhibition at 10 µM in test [1] and in test [3] were 89.2% and 81.6%, respectively. The IC50 in test [2] was 2.92 µM; in test [4] it was 3.13 µM. The EC50 stood at 8.58 µM in test [5], 4.35 µM in test [6] and 7.97 µM in test [7].

For `C=C1[C@H]2[C@@H]([C@H](C(C)C)[C@H](OC(C)=O)[C@@H]1O)[C@H]1O[C@@H]2C[C@](C)(O)[C@@H](OC(C)=O)CC[C@@]1(C)OC(=O)CCC`, the inhibition at 10 µM in test [1] amounted to 6.47%; in test [3], 10.5%. In addition, the IC50 in test [2] and in test [4] was more than 10 µM throughout.

For `C=C1[C@H]2[C@@H]([C@@H](C(C)C)[C@H](O)[C@@H]1OC(C)=O)[C@H]1O[C@@H]2C[C@](C)(O)[C@@H](OC(C)=O)CC[C@@]1(C)OC(=O)CCC`, the results for the inhibition at 10 µM in test [1] and in test [3] were 16.8% and 2.92%, respectively. The IC50 in test [2] and in test [4] was more than 10 µM in each case.

Take `C=C1[C@H]2[C@@H]([C@@H](C(C)C)[C@H](OC(C)=O)[C@@H]1O)[C@H]1O[C@@H]2C[C@](C)(O)[C@@H](O)CC[C@@]1(C)OC(=O)CCC`: the results for the inhibition at 10 µM in test [1] and in test [3] were 7.35% and 1.17%, respectively. Besides, the 50% inhibitory concentration (IC50) in test [2] and in test [4] was more than 10 µM each time.

On to `C=C1[C@H]2[C@H]([C@H]3O[C@@H]2C[C@](C)(O)[C@@H](OC(C)=O)CC[C@@]3(C)OC(C)=O)[C@H](C(C)C)C[C@@H]1O`, for which the inhibition at 10 µM in test [1] came to 7.33%; in test [3], 14.7%. Besides, the IC50 in test [2] and in test [4] was more than 10 µM in each case.

With `C=C1[C@H]2[C@@H]([C@@H](C(C)C)C[C@@H]1O)[C@H]1O[C@@H]2C[C@](C)(O)[C@@H](O)CC[C@@]1(C)OC(C)=O`, the inhibition at 10 µM in test [1] is 11.6%; in test [3], 7.14%. Besides, the half-maximal inhibitory concentration (IC50) in test [2] and in test [4] was more than 10 µM in each case.

As to `C=C1C[C@H]2O[C@H]([C@H]3[C@@H]2C(=C)[C@@H](O)C[C@@H]3C(C)C)[C@](C)(OC(C)=O)CC[C@@H]1O`, the inhibition at 10 µM in test [1] is 0.62%; in test [3], 3.2%. Moreover, the IC50 in test [2] and in test [4] was more than 10 µM each time.

With `O=c1[nH]cc(F)c(=O)[nH]1` [FLUOROURACIL], the figures for the EC50 in test [5], in test [6] and in test [7] were 50.2 µM, 15.1 µM and 16.2 µM, respectively.
